The text below walks through data of ChEMBL document CHEMBL1125290, “Bis basic substituted diaminobenzobisthiazoles as potential antiarthritic agents” (1992).

The structures appear in SMILES notation.

Holding throughout (type): functional
Assay [1] has as its system Rattus norvegicus. Description: Antiinflammatory activity against D-adjuvant arthritis in injected rat paw at the dose of 50 mg/kg by oral administration.
In assay [2] the test system is Rattus norvegicus. Description: Antiinflammatory activity against D-adjuvant arthritis in uninjected rat paw at the dose of 50 mg/kg by oral administration. The gist of the method: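 Rat developing adjuvant arthritis screen with oral dosing on a prophylactic protocol. Percent change in body weight versus untreated animals was recorded as a preliminary toxicity sign. Significance was assessed against controls by two-tailed Student's t test, p < 0.05.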

Assay [3] is filed under the species Rattus norvegicus. As to the kind of experiment: Antiinflammatory activity in D-adjuvant induced arthritis in rat measured by the change in body weight. On the set-up: concentration or dose not given beside the values.
The test system of assay [4] is Rattus norvegicus. As to the kind of experiment: Antiinflammatory activity against carrageenan induced rat paw edema (CPE), dosed orally. An outline of the steps: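 Male Sprague–Dawley rats (150 ± 10 g), five per group. Compound or vehicle given orally in 0.5% methylcellulose 1 h before subplantar injection of 0.1 mL 1% carrageenan in saline into the right hind paw. Paw volume measured by mercury displacement before dosing and 3 h after carrageenan; the difference is the edema volume. ANOVA with Dunnett's t test.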
A general note: Carrageenan injected into the paw causes an acute inflammation.

The inhibition in vivo is the change of the read-out against control, counted positive when it falls. The term Inhibition denotes the relative decrease from the control value, in per cent.

On to `CCOC(=O)c1c2sc(N)nc2cc2nc(N)sc12`, for which the inhibition in vivo at 50 mg/kg in the assay on Rattus norvegicus [1] turned out to be 23%; with Rattus norvegicus [2], 0%. Also, in the assay filed under Rattus norvegicus [3], the Activity is -14%. Besides, the Inhibition with Rattus norvegicus [4] was 2%.
On the same counts, the results for `O=C(CN1CCCCC1CCO)Nc1nc2cc3nc(NC(=O)CN4CCCCC4CCO)sc3cc2s1` (stereo unspecified) are 4%, 5%, -9% and 30%.
In the same order, the values of `O=C(CNC1CC1)Nc1nc2cc3nc(NC(=O)CNC4CC4)sc3cc2s1` are 0%, 16%, 14% and 18%.
Consider `O=C(CN1CCN(CCO)CC1)Nc1nc2cc3nc(NC(=O)CN4CCN(CCO)CC4)sc3cc2s1`, for which the inhibition in vivo at 50 mg/kg turned out to be 16% with Rattus norvegicus [1] and 72% with Rattus norvegicus [2]. The Activity in the assay filed under Rattus norvegicus [3] amounted to 0%. The Inhibition with Rattus norvegicus [4] was 24%.
On the same counts, the results for `O=C(CN1CCC(c2ccccc2)CC1)Nc1nc2cc3nc(NC(=O)CN4CCC(c5ccccc5)CC4)sc3cc2s1` are 40%, 12%, -12% and 1%.
In the same order, the values of `O=C(CNC1CCCCCC1)Nc1nc2cc3nc(NC(=O)CNC4CCCCCC4)sc3cc2s1` are 6%, 59%, 1% and 0%.
On the same counts, the results for `CCN(CC)CC(=O)Nc1nc2c(s1)c(OC)cc1nc(NC(=O)CN(CC)CC)sc12` are 47%, 51%, 7% and 32%.
As to `O=C(CN1CCNCC1)Nc1nc2cc3nc(NC(=O)CN4CCNCC4)sc3cc2s1`, the inhibition in vivo at 50 mg/kg in the assay with Rattus norvegicus [1] amounted to 31%; in the assay on Rattus norvegicus [2], 27%. The Activity in the assay filed under Rattus norvegicus [3] is listed as -9%. In the assay with Rattus norvegicus [4], the Inhibition turned out to be 19%.
For `O=C(CN1CCC(Cc2ccccc2)CC1)Nc1nc2cc3nc(NC(=O)CN4CCC(Cc5ccccc5)CC4)sc3cc2s1`, the figures for the inhibition in vivo at 50 mg/kg with Rattus norvegicus [1] and in the assay with Rattus norvegicus [2] were 15% and 13%, respectively. For the same molecule, in the assay filed under Rattus norvegicus [3], the Activity is -16%. The molecule further yielded an Inhibition with Rattus norvegicus [4] of 9%.
Regarding `O=C(CN1CCN(c2ccc(Cl)cc2)CC1)Nc1nc2cc3nc(NC(=O)CN4CCN(c5ccc(Cl)cc5)CC4)sc3cc2s1`, the inhibition in vivo at 50 mg/kg came out at 21% with Rattus norvegicus [1] and 41% with Rattus norvegicus [2]. Also, the Inhibition in the assay on Rattus norvegicus [4] stood at 12%.
On to `CCN(CC)CC(=O)Nc1nc2c(s1)c(OC)c(Cl)c1nc(NC(=O)CN(CC)CC)sc12`, for which the inhibition in vivo at 50 mg/kg turned out to be 38% with Rattus norvegicus [1] and 8% in the assay with Rattus norvegicus [2]. Further, in the assay filed under Rattus norvegicus [3], the Activity was -11%. In the assay with Rattus norvegicus [4], this molecule yielded an Inhibition of 17%.
Consider `CCN(CC)CC(=O)Nc1nc2cc3nc(NC(=O)CN(CC)CC)sc3c(Cl)c2s1`, for which the inhibition in vivo at 50 mg/kg amounted to 94% in the assay with Rattus norvegicus [1] and 100% with Rattus norvegicus [2]. For the same molecule, the Activity in the assay listed under Rattus norvegicus [3] is -46%. Also, the Inhibition in the assay on Rattus norvegicus [4] is recorded as 8%.
On to `CN(CC(=O)Nc1nc2cc3nc(NC(=O)CN(C)C4CCCCCCC4)sc3cc2s1)C1CCCCCCC1`, for which the inhibition in vivo at 50 mg/kg with Rattus norvegicus [1] is 22%; in the assay on Rattus norvegicus [2], 29%. Also, the Activity in the assay listed under Rattus norvegicus [3] is -3%. The molecule also showed an Inhibition in the assay on Rattus norvegicus [4] of 0%.
In the same order, the values of `CCN(CC)CC(=O)Nc1nc2cc3nc(NC(=O)CN4CCCCC4)sc3cc2s1` are 50%, 58%, -14% and 20%.
In the same order, the values of `CC1CCCCN1CC(=O)Nc1nc2cc3nc(NC(=O)CN4CCCCC4C)sc3cc2s1` (stereo unspecified) are 41%, 82%, 6% and 0%.
Regarding `O=C(CN1CCCC1)Nc1nc2cc3nc(NC(=O)CN4CCCC4)sc3cc2s1`, the inhibition in vivo at 50 mg/kg came to 18% with Rattus norvegicus [1] and 21% in the assay with Rattus norvegicus [2]. The Activity in the assay filed under Rattus norvegicus [3] was -21%. In the assay on Rattus norvegicus [4], this molecule displayed an Inhibition of 17%.
In the same order, the values of `O=C(CN1CCN(CC(F)(F)F)CC1)Nc1nc2cc3nc(NC(=O)CN4CCN(CC(F)(F)F)CC4)sc3cc2s1` are 0%, 10%, -13% and 25%.
With `CCOC(=O)C1CCCCN1CC(=O)Nc1nc2cc3nc(NC(=O)CN4CCCCC4C(=O)OCC)sc3cc2s1` (stereo unspecified), the inhibition in vivo at 50 mg/kg was determined as 6% in the assay with Rattus norvegicus [1] and 0% in the assay on Rattus norvegicus [2]. Also, the Activity in the assay filed under Rattus norvegicus [3] was -16%. The molecule also displayed an Inhibition with Rattus norvegicus [4] of 20%.
On the same counts, the results for `CCN(CC)CC(=O)N(CC)c1nc2cc3nc(N(CC)C(=O)CN(CC)CC)sc3c(Br)c2s1` are 0%, 0%, -16% and 16%.
For the molecule `O=C(CN1CCCCCC1)Nc1nc2cc3nc(NC(=O)CN4CCCCCC4)sc3cc2s1`, the inhibition in vivo at 50 mg/kg in the assay with Rattus norvegicus [1] was 26%; in the assay with Rattus norvegicus [2], 27%. The same molecule returned an Inhibition in the assay with Rattus norvegicus [4] of 0%.
Turning to `O=C(CN1CCC(N2CCCCC2)CC1)Nc1nc2cc3nc(NC(=O)CN4CCC(N5CCCCC5)CC4)sc3cc2s1`, the inhibition in vivo at 50 mg/kg in the assay with Rattus norvegicus [1] worked out at 46%; with Rattus norvegicus [2], 38%. Also, the Activity in the assay listed under Rattus norvegicus [3] is on record as -3%. The molecule also gave an Inhibition in the assay on Rattus norvegicus [4] of 0%.
Take `CN(C)CC(=O)Nc1nc2cc3nc(NC(=O)CN(C)C)sc3cc2s1`: the inhibition in vivo at 50 mg/kg turned out to be 1% with Rattus norvegicus [1] and 81% in the assay with Rattus norvegicus [2]. In the assay listed under Rattus norvegicus [3], the Activity is recorded as -37%. The molecule further gave an Inhibition in the assay on Rattus norvegicus [4] of 8%.
In the same order, the values of `CN(CC(=O)Nc1nc2cc3nc(NC(=O)CN(C)C4CCCC4)sc3cc2s1)C1CCCC1` are 21%, 3%, -18% and 6%.
In the same order, the values of `Cl.Cl.O=C(CN1CCOCC1)Nc1nc2cc3nc(NC(=O)CN4CCOCC4)sc3cc2s1` are 18%, 21%, -21% and 17%.
In the same order, the values of `CCN(CC)CC(=O)Nc1nc2c(ccc3nc(NC(=O)CN(CC)CC)sc32)s1.Cl.Cl` are 2%, 36%, -20% and 0%.
For the molecule `CC1CN(CC(=O)Nc2nc3cc4nc(NC(=O)CN5CC(C)NCC5C)sc4cc3s2)C(C)CN1.Cl.Cl.Cl.Cl` (stereo unspecified), the inhibition in vivo at 50 mg/kg in the assay with Rattus norvegicus [1] and in the assay on Rattus norvegicus [2] was 0% throughout. Moreover, the Activity in the assay filed under Rattus norvegicus [3] is on record as -6%. The Inhibition in the assay with Rattus norvegicus [4] is recorded as 0%.
Take `O=C(CN1CCN(Cc2ccccc2)CC1)Nc1nc2cc3nc(NC(=O)CN4CCN(Cc5ccccc5)CC4)sc3cc2s1`: the inhibition in vivo at 50 mg/kg in the assay with Rattus norvegicus [1] was 5%; with Rattus norvegicus [2] it was 6%. Also, the Activity in the assay filed under Rattus norvegicus [3] is -6%. In addition, the Inhibition with Rattus norvegicus [4] was 26%.
